These results are taken from PubChem BioAssay AID463079 (The Scripps Research Institute Molecular Screening Center, 2010).

Molecules are shown by their SMILES. The whole screen tested about 330,000 compounds, of which about 2,000 (0.61%) were called active.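 The calls were made as follows: active = inhibition above that plate's mean sample inhibition plus 3 SD (cut at about 26% in these data); inactive = the rest.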 For the sample, actives were picked, then their nearest neighbours and some compounds at random.

The nature of this test: nonselective Gq signaling inhibition in CHO cells – cell-based, fluorescence, Fluo-8 calcium dye, counter-screen for OX1R antagonist project, primary screen (AID 463079).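 Also: 0% = ATP-challenged DMSO wells and 100% = DMSO wells without ATP.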 The conditions noted are these: parental CHO-K1, ATP-induced calcium, Fluo-8 fluorescence; at 5.6 µM; hits give high values. In a few lines:
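Assay system: parental CHO cells; Read-out basis: percent inhibition of ATP-evoked calcium rise, normalized to controls; Benchmarks: ATP and no-ATP DMSO wells; Compound dosing: single nominal dose of 5.6 µM per compound; Signal: Fluo-8 calcium dye fluorescence; Also added: ATP as calcium-mobilizing challenge; Repeats: singlicate.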
Turning to `CCOC(=O)c1c(CN2CCOCC2)n(-c2ccccc2)c2ccc(O)cc12`, the inhibition was -10.2% (inactive). Regarding `Cc1ccc(S(=O)(=O)N2CCN(c3ncnc4ccccc34)CC2)cc1`, the inhibition is 0.84% (inactive). Take `COc1cccc(CSc2nc3nc(C)cc(C)n3n2)c1`: the inhibition was 9.68% (inactive). `O=C(C1CC(=O)N(c2ccc(F)cc2)C1)N1CCN(c2ccccc2)CC1` (stereo unspecified): the inhibition is -3.64% (inactive). The same measure for `Cn1nc(C(F)(F)F)c(C(=O)Nc2cccc(C(F)(F)F)c2)c1SCc1ccc(Cl)cc1`: 56.3% (active); for `CCOc1ccc(C(=O)Nc2cccc(-c3ccc4nncn4n3)c2)cc1`: -7.65% (inactive). `CCCCCCCCCCOC(=O)Cn1c(COc2cccc(OC)c2)[n+](C)c2ccccc21`: the inhibition is 43.2% (active). The same measure for `Cc1ccc([C@@H]2CC=C(C(=O)O)[C@H](c3cccc(Cl)c3)N2S(=O)(=O)c2ccc(C)cc2)cc1`: -14.4% (inactive); for `C/C(=N/OC(=O)c1cccc(C(F)(F)F)c1)c1cnccn1`: -5.36% (inactive).

Consider `CN(C)C(=O)CCc1ccc2c3c([nH]c2c1)[C@]1(CCc2ccccc2)[C@@H](C(=O)N2CCCCC2)C[C@H](CC(=O)NCCC2=CCCCC2)C(=O)N1CC3`, for which the inhibition is -31.7% (inactive). Consider `Cc1nc2ccccc2c(=O)n1NC(=O)c1ccccc1`, for which the inhibition is -3.13% (inactive). As for `CCOC(=O)C1=CN(Cc2ccc(Br)cc2)S(=O)(=O)N(C)C1C` (stereo unspecified), the inhibition was -13.1% (inactive).

In the case of `CC[C@]12c3[nH]c4ccc(Cl)cc4c3CCN1C(=O)[C@@H](CC(=O)NCCN1CCOCC1)C[C@@H]2C(=O)N1CCN(C(=O)C2CC2)CC1`, the inhibition was -12.4% (inactive). For the compound `COc1ccc(N2CCC(CNC(=S)Nc3c(C)cccc3C)C2)cc1` (stereo unspecified), the inhibition is -5.49% (inactive).

Turning to `COc1ccc(C(=O)Nc2cc(C)ccc2NC(=O)COc2ccccc2)cc1`, the inhibition is -7.7% (inactive). Regarding `CC[n+]1cc(C)ccc1/C=C/c1ccc(N(C)C)cc1`, the inhibition is 51.9% (active). Consider `c1ccc(CN=C2Nc3ccccc3CS2)nc1`, for which the inhibition is -13.6% (inactive). Consider `COc1cc(C(=O)NCc2nnc(SCC(=O)c3ccc(Cl)cc3)o2)cc(OC)c1OC`, for which the inhibition is -35.5% (inactive). For `Fc1ccccc1COc1cccc2cccnc12`, the inhibition is -22.9% (inactive). `Cc1cccc(NC(=O)C2CC(=O)OC23CCCC3)c1` (stereo unspecified): the inhibition was -13.3% (inactive). For the compound `COc1cc(OC)cc(C(=O)N[C@H](C(=O)OCC(=O)NC(C)c2ccccc2)C(C)C)c1` (stereo partly specified), the inhibition was 41.6% (active). To `Cc1cc(C)cc(OCC(=O)Nc2ccc(S(=O)(=O)Nc3ccccn3)cc2)c1` belongs 2.04% (inactive); to `O=C(NCCN=C1NS(=O)(=O)c2ccccc21)c1ccc(S(=O)(=O)N2CCOCC2)cc1`, -2.4% (inactive); to `COc1ccc(CCNC(=O)CN(C)S(=O)(=O)c2ccc3nc(C)sc3c2)cc1OC`, -5.92% (inactive).

Take `Cn1nccc1C(=O)NC1CCCc2c1cnn2-c1ccccc1F` (stereo unspecified): the inhibition was 48.7% (active). The same measure for `CN(C(=O)CC1C(=O)NCCN1Cc1ccc(F)cc1Cl)C1CCCCC1` (stereo unspecified): -17.1% (inactive); for `Cc1cc(C)n(CCC(=O)N2CCN(S(=O)(=O)c3ccc(C)c(C)c3)CC2)n1`: -19% (inactive). For the compound `Cc1ccc(-n2[nH]c(C)c(/C=N/NC(=O)c3cccc([N+](=O)[O-])c3)c2=O)cc1C`, the inhibition was -2.1% (inactive). On to `C/C(=N\NC(=O)c1ccc(CSc2nc(C)cc(C)n2)cc1)C1CCCCC1`, for which the inhibition is -15.5% (inactive). The same measure for `C/C(=N/NC(=O)CC(=O)N/N=C(\C)c1ccc([N+](=O)[O-])cc1)c1ccc([N+](=O)[O-])cc1`: -3.47% (inactive); for `Oc1ccccc1CN1CCN(C(c2ccccc2)c2ccccc2)CC1`: -33.9% (inactive). As for `COC(=O)Cn1cc(/C=C/[N+](=O)[O-])c2ccccc21`, the inhibition was -9.14% (inactive). As to `O=C(CSc1ncn[nH]1)Nc1nc(-c2cccc([N+](=O)[O-])c2)cs1`, the inhibition is 29.9% (active). On to `CC[C@]12c3[nH]c4ccc(OC)cc4c3CCN1C(=O)C(CC(=O)NCc1ccco1)C[C@@H]2C(=O)N1CCN(C(=O)C2CC2)CC1` (stereo partly specified), for which the inhibition was -3.18% (inactive). As for `OCCN(Cc1ccccc1)Cc1ccc(Cl)cc1`, the inhibition was -28.2% (inactive). The same measure for `COc1ccc(S(=O)(=O)Nc2cccnc2)c(Cl)c1Cl`: -1.47% (inactive); for `Cc1cc(Br)ccc1NC(=O)c1cnc(N2CCN(c3ccccn3)CC2)c2ccccc12`: -29.1% (inactive); for `CN(C)c1ccc(C=C2C(=O)OC3(CCCC3)OC2=O)cc1`: -4.66% (inactive). Turning to `Cc1ccccc1NC(=S)NC(=O)Cc1ccc(Cl)cc1`, the inhibition is 2.02% (inactive).

Turning to `Cc1ccc(-c2cccc([C@H]3[C@@H]4C=CC[C@@H](C)[C@@H]4C(=O)N3Cc3ccccc3)c2)cc1`, the inhibition was -46.9% (inactive).

On to `COc1ccc(NS(=O)(=O)c2ccc(C(=O)Nc3c(C)n(C)n(-c4ccccc4)c3=O)cc2)cc1`, for which the inhibition is -3.65% (inactive). Consider `CCC1(c2ccccc2)NC(=O)N(CC(=O)Nc2ccccc2C(=O)NC2CCCC2)C1=O` (stereo unspecified), for which the inhibition was -8.29% (inactive).

For `CCCCn1c(SCc2ncc(-c3ccccc3)o2)nc2cc(S(N)(=O)=O)ccc21`, the inhibition was 36.6% (active).

As to `Oc1oc(-c2ccccc2Br)nc1/C=N/c1ccccn1`, the inhibition was 1.24% (inactive).

Turning to `O=C(Nc1ccc2ccccc2c1)Nc1ccc2snnc2c1`, the inhibition is 55.2% (active). In the case of `COc1ccc(S(=O)(=O)N2CCOCC2)cc1NC(=O)COc1ccccc1`, the inhibition is -8.66% (inactive). To `COc1cccc(OCc2nnc3n2N=C(c2ccccc2)C(CC(=O)O)S3)c1` (stereo unspecified) belongs -2.16% (inactive); to `Cn1nccc1C(=O)NC1CCCc2c1cnn2-c1ccc(F)cc1F` (stereo unspecified), 45.4% (active); to `COc1cccc(C(=O)OCC(=O)c2[nH]c(C)c(C(C)=O)c2C)c1`, -11.5% (inactive). Regarding `COc1ccc(-c2cnc(SCCNC(=O)c3ccc4c(c3)OCO4)[nH]2)cc1`, the inhibition was -9.72% (inactive). With `Cc1c(NC(=O)CSc2cccc3cccnc23)c(=O)n(-c2ccccc2)n1C`, the inhibition is 25.1% (active).

On to `COC(=O)c1sc(-c2ccc(C(C)(C)C)cc2)cc1NC(=O)/C=C/C(=O)O`, for which the inhibition was 38.8% (active). To `COc1cc(C(=O)NCCOC(=O)c2cccc(N(C)C)c2)cc(OC)c1OC` belongs -13.3% (inactive); to `COc1cc(F)c(C2=CC(=O)CC(C)(C)C2)cc1F`, -13.2% (inactive).

For `CC[C@]12c3[nH]c4ccc(OC)cc4c3CCN1C(=O)C(CC(=O)NCCN1CCOCC1)C[C@@H]2C(=O)N1CCN(C(=O)C2CC2)CC1` (stereo partly specified), the inhibition was -9.94% (inactive).

Turning to `CC1(C)CC(N2CCN(C(c3ccccc3)c3ccccc3)CC2)=CC(=[N+]2CCCCC2)C1`, the inhibition is 29.5% (active).
